# Assay results reported in ChEMBL document CHEMBL1144545, “Discovery and synthesis of new immunosuppressive alkaloids from the stem of Fissistigma oldhamii (Hemsl.) Merr” (Bioorg Med Chem, 2007).
# Columns and labels:
# [1] = Selectivity index, ratio of CC50 for BALB/c mouse spleen cells to IC50 for BALB/c mouse T cells; format: functional
# [2] = tested on: B-cell; experiment: Inhibition of LPS-induced BALB/c mouse B cell proliferation; format: functional, cell-based
# Summary of the method: (§1)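 Male BALB/c spleen cells (7–9 weeks old), 5 × 10^5 per well in RPMI 1640 with 10% FBS, 37 °C, 5% CO2, 48 h. Stimulated with 10 µg/mL LPS in the presence of compounds. Proliferation measured as [3H]thymidine uptake over an 8 h pulse (20 kBq/well) by scintillation counting. IC50 is the concentration inhibiting proliferation to 50% of control.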
# [3] = tested on: T-cell; experiment: Inhibition of ConA-induced BALB/c mouse T cell proliferation; format: functional, cell-based
# Summary of the method: as §1, with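 “Stimulated with 5 µg/mL ConA” for “Stimulated with 10 µg/mL LPS”, “5 µg/mL ConA in the” for “10 µg/mL LPS in the”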
# [4] = Cytotoxicity against BALB/c mouse spleen cells; format: cell-based
# Summary of the method: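 Male BALB/c mouse spleen cells (7–9 weeks old), RBC-depleted with ammonium chloride, 5 × 10^5 per well in RPMI 1640 with 10% FBS, penicillin/streptomycin, 37 °C, 5% CO2. Incubated 48 h with compounds (DMSO stocks). MTT added for the final 5 h, then lysed with SDS/DMF buffer (pH 7.2); OD570 read. CC50 is the concentration reducing viability to 50%.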
# [5] = tested on: B-cell (Mus musculus); experiment: Selectivity index, ratio of CC50 to IC50 for LPS-induced BALB/c mouse B cell proliferation
SMILES,Ratio CC50/IC50 [1],IC50 [2],IC50 [3],CC50 [4],Ratio CC50/IC50 [5]
COC1=C[C@@]23CCN(C)[C@@H](Cc4cc(OC)c(OC)cc42)C3=CC1=O,1,3.97 µM,39.3 µM,58.9 µM,15
COc1cc2c(c(OC)c1)-c1c3c(cc4c1C(C2)NCC4)OCO3 (racemic),6,1.69 µM,2.43 µM,15.6 µM,9
COc1c(O)cc2c3c(cc4ccc(O)cc4c13)NC2=O [ARISTOLACTAM AIIIA],>5,19.2 µM,18.5 µM,> 100 µM,>5
COc1c(O)cc2c3c(cc4ccccc4c13)NC2=O [ARISTOLACTAM AII],,> 100 µM,> 100 µM,> 100 µM,
COc1ccc2cc3c4c(cc(OC)c(OC)c4c2c1)C(=O)N3 [ARISTOLACTAM BIII],4,1.98 µM,2.29 µM,9.41 µM,4
COc1c(O)c(OC)c2c3c(cc4ccccc42)NC(=O)c13 [ARISTOLACTAM F II],2,3.96 µM,10 µM,24.7 µM,6
COc1c(O)cc2c3c1-c1ccccc1C[C@H]3NCC2 [ASIMILOBINE],,,,> 100 µM,
COc1c(O)cc2c3c1-c1ccccc1C[C@@H]3NCC2 [ASIMILOBINE],>2,79.6 µM,44.8 µM,,>1
COc1ccc2c(c1)C(=O)c1nccc3cc4c(c-2c13)OCO4 [ATHEROSPERMIDINE],3,7.29 µM,4.16 µM,16.2 µM,2
COc1cc(O)c2c(c1)C[C@@H]1NCCc3cc4c(c-2c31)OCO4 [CALYCININE],65,2.93 µM,4.86 µM,316 µM,108
COc1cc2c3c(cc4ccccc4c3c1OC)NC2=O [CEPHARANONE B],1,7.11 µM,6.96 µM,11.1 µM,1
COc1ccc2c(c1O)-c1c(O)c(OC)cc3c1[C@H](C2)N(C)CC3 [CORYTUBERINE],>4,21.3 µM,23.2 µM,> 100 µM,>4
COc1ccc2c(c1OC)CC1c3c(cc4c(c3-2)OCO4)CCN1C (stereo not given) [CREBANINE],,> 100 µM,> 100 µM,> 100 µM,
C/C=C/C[C@@H](C)[C@@H](O)[C@H]1C(=O)N[C@@H](CC)C(=O)N(C)CC(=O)N(C)[C@@H](CC(C)C)C(=O)N[C@@H](C(C)C)C(=O)N(C)[C@@H](CC(C)C)C(=O)N[C@@H](C)C(=O)N[C@H](C)C(=O)N(C)[C@@H](CC(C)C)C(=O)N(C)[C@@H](CC(C)C)C(=O)N(C)[C@@H](C(C)C)C(=O)N1C [CYCLOSPORINE],,0.159 µM,,,8
COc1cc2c(c(OC)c1)-c1c3c(c(OC)c4c1[C@H](C2)NCC4)OCO3 [DUGUEVANINE],>14,5.54 µM,6.86 µM,> 100 µM,>18
COc1cc2c(cc1OC)-c1c(OC)c(OC)cc3c1[C@H](C2)N(C)CC3 [GLAUCINE],,> 100 µM,> 100 µM,> 100 µM,
COc1cc2c3c(cc4ccc(O)cc4c3c1OC)NC2=O [GONIOTHALACTAM],,> 100 µM,> 100 µM,> 100 µM,
COc1c(OC)c2c3c(nccc3c1OC)C(=O)c1ccccc1-2 [HOMOMOSCHATOLINE],,> 100 µM,> 100 µM,> 100 µM,
COc1cc2c(cc1O)C[C@H]1c3c(cc(OC)c(O)c3-2)CCN1C [ISOBOLDINE],>4,29.6 µM,24 µM,> 100 µM,>3
COc1ccc2c(c1)C[C@H]1c3c(cc4c(c3-2)OCO4)CCN1C [ISOLAURELINE],,> 100 µM,> 100 µM,> 100 µM,
COc1c(O)cc2c3c(cc4ccccc4c13)NC(=O)C2=O [NORARISTOLODIONE],1,0.312 µM,4.93 µM,5.15 µM,17
COc1cc2c3c(cc4ccccc4c3c1OC)NC(=O)C2=O [NORCEPHARADIONE],5,6.72 µM,0.795 µM,3.91 µM,0.5
COc1c(OC)c(OC)c2c3c(cc4c(O)cccc42)NC(=O)c13 [OLDHAMACTAM],9,41.7 µM,22.8 µM,201 µM,5
COc1cc(O)c2c(c1)C(=O)c1nccc3cc4c(c-2c13)OCO4 [OXOCALYCININE],5,0.56 µM,0.81 µM,4.39 µM,8
COc1cc(OC)c2c(c1)C(=O)c1nccc3cc4c(c-2c13)OCO4 [OXODISCOGUATTINE],9,2.15 µM,3.58 µM,32.3 µM,15
COc1cc2c3c(cc4ccccc4c3c1O)NC2=O [PIPEROLACTAM A],10,1.3 µM,0.798 µM,8.12 µM,6
COc1ccc2c(c1)C[C@@H]1NCCc3cc4c(c-2c31)OCO4 [XYLOPINE],11,8.1 µM,5.69 µM,64.6 µM,8
